Results taken from ChEMBL document CHEMBL6074622, “8-l-Cystinyl Bis(1,8-diazaspiro[4.5]decane) as an Orally Bioavailable l-Cystine Crystallization Inhibitor for Cystinuria” (ACS Med Chem Lett, 2024).
pEC50: −log10 of the molar value.

Assays:
[1] = Cmax in Slc3a1-knockout mouse by measuring (2R)-2-amino-3-[[(2R)-2-amino-3-(1,8-diazaspiro[4.5]decan-8-yl)-3-oxo-propyl]disulfanyl]propanoic acid metabolite at 150 micromol/kg, po or 30 micromol/kg, iv measured upto 24 hrs by LC-MS/MS analysis; type: ADME, organism-based; details: in vivo, dose 150 µmol/kg
Method in brief: (§1)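 Male Slc3a1-knockout mice (4 per route) dosed once by oral gavage in normal saline (150 μmol/kg) or by tail vein injection (30 μmol/kg). Saphenous-vein blood drawn into heparinized capillaries before dosing and at 5, 15, 30 min and 1, 4, 8, 24 h. Plasma stored at −80 °C. Parent and mixed-disulfide metabolite M1 quantitated by LC-MS/MS against synthetic M1. Oral bioavailability derived from oral versus iv exposure.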

[2] = AUC (0 to t) in Slc3a1-knockout mouse at 150 micromol/kg, po or 30 micromol/kg, iv measured upto 24 hrs by LC-MS/MS analysis; type: ADME, organism-based; details: in vivo, dose 150 µmol/kg; method in brief: as §1
[3] = tested on: Cystine; test: Inhibition of L-cystine crystallization in aqueous solution assessed as ratio of step velocity in presence of compound to step velocity measured initially in absence of compound at 30 uM by atomic force microscopic analysis
Method in brief: (§2)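 AFM on the {0001} face of L-cystine crystals. Crystals were regrown for 20 min under flowing supersaturated 2 mM L-cystine (20 mL/h). {1010} step velocity was measured without inhibitor (V0), then with inhibitor at 15, 30 or 45 μM (V). Images were taken about 25 min after inhibitor injection. Result reported as a V/V0 range.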

[4] = Toxicity in SLC3A1-knockout male mouse assessed as body weight at 150 micromol/kg, po administered daily for 8 weeks (reference value: 20.3 +/- 2.1 g); type: organism-based; details: in vivo, 1344 h, dose 150 µmol/kg
[5] = Drug level in SLC3A1-knockout mouse urine assessed as (2R)-2-amino-3-[[(2R)-2-amino-3-(1,8-diazaspiro[4.5]decan-8-yl)-3-oxo-propyl]disulfanyl]propanoic acid metabolite concentration in urine at 150 micromol/kg, po measured after 24 hrs; type: ADME, organism-based; details: in vivo, dose 150 µmol/kg, read-out: Ct
Method in brief: (§3)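 Urine was collected 24 and 48 h after dosing. Parent and mixed-disulfide metabolite were measured, with the metabolite quantitated against chemically synthesized standard.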

[6] = AUC (0 to t) in Slc3a1-knockout mouse by measuring total parent compound and (2R)-2-amino-3-[[(2R)-2-amino-3-(1,8-diazaspiro[4.5]decan-8-yl)-3-oxo-propyl]disulfanyl]propanoic acid metabolite at 150 micromol/kg, po or 30 micromol/kg, iv measured upto 24 hrs by LC-MS/MS analysis; type: ADME, organism-based; details: in vivo, dose 150 µmol/kg; method in brief: as §1
[7] = Toxicity in SLC3A1-knockout male mouse assessed as increase in body weight at 150 micromol/kg, po administered daily for 8 weeks; type: organism-based; details: in vivo, 1344 h, at 150 µmol/kg
[8] = Half life in Slc3a1-knockout mouse by measuring (2R)-2-amino-3-[[(2R)-2-amino-3-(1,8-diazaspiro[4.5]decan-8-yl)-3-oxo-propyl]disulfanyl]propanoic acid metabolite at 150 micromol/kg, po or 30 micromol/kg, iv measured upto 24 hrs by LC-MS/MS analysis; type: ADME, organism-based; details: in vivo, dose 150 µmol/kg; method in brief: as §1
[9] = Oral bioavailability in Slc3a1-knockout mouse by measuring (2R)-2-amino-3-[[(2R)-2-amino-3-(1,8-diazaspiro[4.5]decan-8-yl)-3-oxo-propyl]disulfanyl]propanoic acid metabolite at 150 micromol/kg or 30 micromol/kg measured upto 24 hrs by LC-MS/MS analysis; type: ADME, organism-based; details: in vivo, at 150 µmol/kg; method in brief: as §1
[10] = tested on: Cystine; test: In-vivo inhibition of L-cystine crystallization in SLC3A1-knockout male mouse assessed as reduction in stone formation in bladder at 150 micromol/kg, po administered daily for 8 weeks; type: functional, organism-based; set-up: scale not given: the % may be the effect or the level left; details: dose 150.0 µmol/kg
[11] = tested on: Cystine; test: Inhibition of L-cystine crystallization in millipore water at room temperature incubated for 72 hrs
Method in brief: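 Supersaturated L-cystine (2.9 mM) in Millipore water was incubated with varying inhibitor concentrations for 72 h at room temperature and then centrifuged. L-cystine remaining in the supernatant was measured. EC50 was taken from dose–response curves as the concentration giving 50% inhibition of crystallization.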

[12] = Oral bioavailability in Slc3a1-knockout mouse by measuring total parent compound and (2R)-2-amino-3-[[(2R)-2-amino-3-(1,8-diazaspiro[4.5]decan-8-yl)-3-oxo-propyl]disulfanyl]propanoic acid metabolite at 150 micromol/kg or 30 micromol/kg measured upto 24 hrs by LC-MS/MS analysis; type: ADME, organism-based; details: in vivo, at 150 µmol/kg; method in brief: as §1
[13] = tested on: Cystine; test: Inhibition of L-cystine crystallization in aqueous solution assessed as ratio of step velocity in presence of compound to step velocity measured initially in absence of compound at 15 uM by atomic force microscopic analysis; method in brief: as §2
[14] = (§4) Observed apparent volume of distribution during terminal phase in Slc3a1-knockout mouse at 150 micromol/kg, po or 30 micromol/kg, iv measured upto 24 hrs by LC-MS/MS analysis; type: ADME, organism-based; details: in vivo, dose 150 µmol/kg; method in brief: as §1
[15] = Oral bioavailability in Slc3a1-knockout mouse at 150 micromol/kg or 30 micromol/kg measured upto 24 hrs by LC-MS/MS analysis; type: ADME, organism-based; details: in vivo, at 150 µmol/kg; method in brief: as §1
[16] = Observed apparent oral clearance in Slc3a1-knockout mouse by measuring (2R)-2-amino-3-[[(2R)-2-amino-3-(1,8-diazaspiro[4.5]decan-8-yl)-3-oxo-propyl]disulfanyl]propanoic acid metabolite at 150 micromol/kg or 30 micromol/kg measured upto 24 hrs by LC-MS/MS analysis; type: ADME; details: in vivo, dose 150 µmol/kg; method in brief: as §1
[17] = Toxicity in SLC3A1-knockout male mouse assessed as animal death at 150 micromol/kg, po administered daily for 4 weeks; type: organism-based; details: in vivo, 672 h, dose 150 µmol/kg
[18] = AUC (0 to t) in Slc3a1-knockout mouse by measuring (2R)-2-amino-3-[[(2R)-2-amino-3-(1,8-diazaspiro[4.5]decan-8-yl)-3-oxo-propyl]disulfanyl]propanoic acid metabolite at 150 micromol/kg, po or 30 micromol/kg, iv measured upto 24 hrs by LC-MS/MS analysis; type: ADME, organism-based; details: in vivo, dose 150 µmol/kg; method in brief: as §1
[19] = tested on: Cystine; test: Inhibition of L-cystine crystallization in aqueous solution assessed as ratio of step velocity in presence of compound to step velocity measured initially in absence of compound at 45 uM by atomic force microscopic analysis; method in brief: as §2
[20] = Half life in Slc3a1-knockout mouse at 150 micromol/kg, po or 30 micromol/kg, iv measured upto 24 hrs by LC-MS/MS analysis; type: ADME, organism-based; details: in vivo, dose 150 µmol/kg; method in brief: as §1
[21] = Observed apparent oral clearance in Slc3a1-knockout mouse at 150 micromol/kg or 30 micromol/kg measured upto 24 hrs by LC-MS/MS analysis; type: ADME; details: in vivo, dose 150 µmol/kg; method in brief: as §1
[22] = Toxicity in SLC3A1-knockout male mouse assessed as animal death at 150 micromol/kg, po administered daily for 8 weeks; type: organism-based; details: in vivo, 1344 h, dose 150 µmol/kg
Method in brief: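 Slc3a1-knockout male mice, 6 weeks old, bred by Slc3a1 × Slc3a1 mating; one pup per mating treated, one or more littermates as controls. Compound dissolved in water (18.9 mg/mL) and given by daily gavage of 100 μL (150 μmol/kg) for 8 weeks; controls received 100 μL water. Mice were sacrificed at study end, and kidneys and bladders were weighed.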

[23] = Drug metabolism in Slc3a1-knockout mouse assessed as (2R)-2-amino-3-[[(2R)-2-amino-3-(1,8-diazaspiro[4.5]decan-8-yl)-3-oxo-propyl]disulfanyl]propanoic acid metabolite formation; type: ADME
[24] = Cmax in Slc3a1-knockout mouse at 150 micromol/kg, po or 30 micromol/kg, iv measured upto 24 hrs by LC-MS/MS analysis; type: ADME, organism-based; details: in vivo, dose 150 µmol/kg; method in brief: as §1
[25] = Drug level in SLC3A1-knockout mouse urine assessed as (2R)-2-amino-3-[[(2R)-2-amino-3-(1,8-diazaspiro[4.5]decan-8-yl)-3-oxo-propyl]disulfanyl]propanoic acid metabolite concentration in urine at 30 micromol/kg, iv measured after 24 hrs; type: ADME, organism-based; details: in vivo, dose 30 µmol/kg, read-out: Ct; method in brief: as §3
[26] = as §4, with “mouse by measuring (2R)-2-amino-3-[[(2R)-2-amino-3-(1,8-diazaspiro[4.5]decan-8-yl)-3-oxo-propyl]disulfanyl]propanoic acid metabolite” for “mouse”; type: ADME, organism-based; details: in vivo, dose 150 µmol/kg; method in brief: as §1

Compound	Ratio [3]	F [9] [%]	pEC50 [11]	F [12] [%]	Ratio [13]	F [15] [%]	Ratio [19]	Drug metabolism [23]	also measured
N[C@@H](CSSC[C@H](N)C(=O)N1CCC2(CCCN2)CC1)C(=O)N1CCC2(CCCN2)CC1	0.04	27	7.53	22	0.01	16	0.01	metabolite_detected	Cmax [1]: 16.9 µM; AUCt [2]: 18.542 µM·h; Activity [4]: 20.3 g; concentration [5]: 2.1 µM; AUCt [6]: 59.505 µM·h; Activity [7]: 14.6%; t1/2 [8]: 2.4 h; Activity [10]: 8%; Vz/F_obs [14]: 0.007 micromol/kg/nmol/L; CL/F_obs [16]: 0.003 micromol/kg/nmol/L/hr; Activity [17]: Non-toxic; AUCt [18]: 40.963 µM·h; t1/2 [20]: 0.6 h; CL/F_obs [21]: 0.008 micromol/kg/nmol/L/hr; Activity [22]: Non-toxic; Cmax [24]: 11.4 µM; concentration [25]: 1 µM; Vz/F obs [26]: 0.0108 micromol/kg/nmol/L
CN1CCN(C(=O)[C@@H](N)CSSC[C@H](N)C(=O)N2CCN(C)CC2)CC1	0.32	25	7.22	18	0.52	2.3	0.3	metabolite_detected	
COC(=O)[C@@H](N)CSSC[C@H](N)C(=O)OC	0.27		5.45		0.4		0.21		
